Screens from PubChem BioAssay.
FN deposit inh: inhibitors of fibronectin matrix deposition, primary screen, AH1F cells, Alexa488-fibronectin fluorescence, plate reader. AH1F fibroblasts, overnight. inhibition, % at 12.6 µM. actives 0.086% (n = 350,000);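 active = mean inhibition across replicates of 30% or more, regardless of how many single replicates reach that level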;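 note: positive control wells lacked labelled fibronectin entirely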
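Material: AH1F fibroblast monolayer depositing Alexa488-labelled fibronectin into matrix / Amount: 10000 AH1F cells per well / Signal: fluorescence 485/525 nm / Medium: DMEM, 2% serum / Compound: single dose, pinned / Incubation: 1 h cell adhesion before compound, then overnight fibronectin incubation / Reagent: Alexa488-FN, 24 nM final / Read-out: inhibition of fibronectin deposition signal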
XiGFP reactiv: activators of inactive X chromosome reactivation, primary screen, imaging, XiGFP fibroblasts, GFP high-content imaging, set 2 | XiGFP mouse fibroblasts, % GFP-positive cells imaging, 3 d; cells co-treated with 5-aza-dC sensitizer; scaled so ellipticine positive control = 100% | activation, % at 7.58 µM | actives 0.055% (n = 360,000) | AID 743238, 2013;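 active = mean normalized replicate activation at least 10% and every replicate at or above 10%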;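 note: 0% = median of on-plate neutral control wells and 100% = ellipticine 6 µM median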
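System: XiGFP fibroblasts, SV40-immortalized. Medium: DMEM plus 5-aza-dC sensitizer. Doses: single point. Timing: 3 d treatment, 15 min room-temperature fixation. Control set: ellipticine 6 µM.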
CASP6 VEID inh: human caspase-6 inhibitors, primary screen, biochemical, VEID-R110 fluorescence, single point, set 2; P55212; purified caspase-6, Z-VEID-R110 cleavage fluorescence; inhibition, % at 12.5 µM; actives 0.53% (n = 350,000);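 active = mean inhibition across replicates at least about 35%, with every replicate also reaching that limit, limit read from the data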;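 note: 0% = median of neutral control wells and 100% = no fluorescence left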
Target sequence (P55212 24-179 limits assumed): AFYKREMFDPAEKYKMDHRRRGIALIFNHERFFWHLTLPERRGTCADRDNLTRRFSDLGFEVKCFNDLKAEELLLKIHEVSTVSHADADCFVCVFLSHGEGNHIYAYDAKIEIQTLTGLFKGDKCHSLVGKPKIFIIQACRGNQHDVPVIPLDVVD
Target sequence (P55212 194-293 limits assumed): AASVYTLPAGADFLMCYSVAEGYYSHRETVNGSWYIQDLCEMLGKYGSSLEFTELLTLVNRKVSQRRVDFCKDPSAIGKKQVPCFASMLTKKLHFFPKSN
CaV13 ICDI inh: Disruptors of the CACNA1D IQ motif to Ca2+-dependent inactivation inhibitor domain association, primary screening, Förster resonance energy transfer in intact living …; HEK cells, CFP/YFP FRET ICDI-IQ, plate reader, 10 min; percent FRET-ratio fall versus neutral wells; inhibition, % at 12.3 µM; actives 0.098% (n = 340,000); AID 743397;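 active = mean replicate inhibition of at least 30% and at least 1% of replicates passing that level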;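 note: 0% = median of the neutral control wells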
DENV2 CPE: inhibitors of DENV2 cytopathic effect, primary screen, cell-based, plate reader, single concentration | DENV2-infected cells, cytopathic effect rescue | CPE inhibition, % at 9.99 µM | actives 1.7% (n = 350,000) | AID 651640, 2012; in the data active = CPE inhibition above about 20%, passing the limit was not always enough; tested in BHK-21 cells;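 note: 0% = median of neutral control wells and 100% = median of positive control wells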
An asterisk follows results filed as active. Sampled rows, rich in hits. Any-hit rate of the full collection: about 2%.

Results for COc1cc(/C=C/c2cccc[n+]2C)ccc1OCC(=O)Nc1cccc(Cl)c1 ?
FN deposit inh: -11.3; XiGFP reactiv: 0.0; CASP6 VEID inh: -24.7; CaV13 ICDI inh: -4.7; DENV2 CPE: 24.8*

Results for O=C(Cc1cccnc1)N1CC[C@@H]2[C@@H](CO)Nc3ccc(C#Cc4ccccc4F)cc3[C@@H]21 ?
FN deposit inh: 18.8; XiGFP reactiv: 0.1; CASP6 VEID inh: -0.3; DENV2 CPE: -9.4

How did COC(=O)C[C@H]1CC[C@@H]2[C@@H](COc3ccc(NC(=O)c4cccc(Cl)c4)cc3C(=O)N2C)O1 do in these assays?
FN deposit inh: 2.9; XiGFP reactiv: 0.3; CASP6 VEID inh: 4.3; DENV2 CPE: -2.1

What do the screens show for `Cc1ccccc1S(=O)(=O)N1CC(=O)N2[C@H](CO)[C@@H](c3ccc(C#CCN(C)C)cc3)[C@@H]2C1`?
XiGFP reactiv: 0.0; CASP6 VEID inh: 0.7; DENV2 CPE: 33.9*

Results for Cc1noc(C)c1NC(=O)Nc1ccc2c(c1)CC(=O)N([C@@H](C)CO)C[C@@H](C)[C@@H](CN(C)C(=O)NC1CCCCC1)O2 ?
FN deposit inh: -3.7; XiGFP reactiv: -0.5; DENV2 CPE: -5.2

What do the screens show for `C[C@H](CO)N1C[C@H](C)[C@H](CN(C)C(=O)CC2CC2)Oc2cc(C#CC(C)(C)O)ccc2S1(=O)=O`?
FN deposit inh: -0.1; XiGFP reactiv: 0.1; CASP6 VEID inh: -1.6; DENV2 CPE: 10.1

How did Cc1cccc(NS(=O)(=O)c2ccc(C(=O)NCC3CCCO3)cc2)c1C (stereo not drawn) do in these assays?
XiGFP reactiv: 0.3; CASP6 VEID inh: 3.9; DENV2 CPE: -9.7

Results for CC(C)CCN1C(=O)c2cccc3c(N)ccc(c23)C1=O ?
FN deposit inh: -28.6; XiGFP reactiv: 98.9*; CASP6 VEID inh: -3.6; CaV13 ICDI inh: active; DENV2 CPE: 4.9

What do the screens show for `C/C=C/c1ccc([C@@H]2[C@@H](CO)N(Cc3nccs3)C23CN(CC2CCCC2)C3)cc1`?
FN deposit inh: -3.8; XiGFP reactiv: 0.1

How did CC(C)CC#Cc1cnc2c(c1)C(=O)N([C@H](C)CO)C[C@H](C)[C@H](CN(C)Cc1ccc3c(c1)OCO3)O2 do in these assays?
XiGFP reactiv: -0.5; CASP6 VEID inh: 0.4; DENV2 CPE: 19.2

How did Cc1noc(C)c1NC(=O)N[C@H]1CC[C@@H](CC(=O)NCCCN(C)C)O[C@H]1CO do in these assays?
FN deposit inh: -13.0; XiGFP reactiv: 0.3; CASP6 VEID inh: -6.8; DENV2 CPE: 2.1

Results for Brc1ccc(-c2noc3c2-c2nc(-c4ccccc4)sc2CC3)cc1 ?
FN deposit inh: -16.2; XiGFP reactiv: 0.1; CASP6 VEID inh: -2.1; CaV13 ICDI inh: -11.0; DENV2 CPE: 128.5*

Results for C[C@@H]1CN([C@H](C)CO)C(=O)c2cc(NC(=O)c3ccncc3)ccc2O[C@@H](C)CCCCO[C@H]1CN(C)C ?
XiGFP reactiv: 0.1; CASP6 VEID inh: -5.7; DENV2 CPE: 84.6*

Results for Cc1noc(C)c1NC(=O)N(C)C[C@H]1Oc2ccc(NC(=O)NC3CCCCC3)cc2CC(=O)N([C@H](C)CO)C[C@H]1C ?
XiGFP reactiv: -0.9; CASP6 VEID inh: 2.4; DENV2 CPE: 21.6*

What do the screens show for `Nc1c(-c2ccccc2)nc2ncccn12`?
FN deposit inh: -0.2; XiGFP reactiv: 0.6; CASP6 VEID inh: -2.8; CaV13 ICDI inh: -16.3; DENV2 CPE: 27.7*

How did C[C@H](CO)N1C[C@H](C)[C@H](CN(C)C)Oc2ccc(NS(=O)(=O)c3ccc(F)cc3)cc2C1=O do in these assays?
FN deposit inh: -3.4; XiGFP reactiv: -1.1; CASP6 VEID inh: 2.1; DENV2 CPE: 28.6*

What do the screens show for `CC(C)(C)OC(=O)N(CCc1ccccc1)Cc1ccccc1OCc1ccc(NC(=O)C2CCC2)cc1`?
FN deposit inh: 0.3; XiGFP reactiv: 0.1; CASP6 VEID inh: -1.6; CaV13 ICDI inh: -2.8; DENV2 CPE: -10.4

How did O=C(NN1C(=O)C2CC=C(Cl)CC2C1=O)c1ccncc1 (stereo not drawn) do in these assays?
FN deposit inh: -8.3; XiGFP reactiv: 0.0; CASP6 VEID inh: 46.8*; CaV13 ICDI inh: 6.1; DENV2 CPE: 3.8

What do the screens show for `C[C@H]1CN([C@@H](C)CO)C(=O)c2cc(/C=C/c3ccccc3)cnc2O[C@H]1CN(C)C(=O)c1ccccc1`?
FN deposit inh: 21.0; XiGFP reactiv: -1.3; CASP6 VEID inh: -0.2; DENV2 CPE: 1.7

Results for C[C@H](CO)N1C[C@H](C)[C@@H](CN(C)C(=O)Nc2ccc3c(c2)OCO3)Oc2c(NC(=O)NC3CCCCC3)cccc2C1=O ?
XiGFP reactiv: 0.2

How did O=C(Cc1cccc(NC(=O)C2CCN(C(=O)C3CCCC3)CC2)c1)Nc1cccc(C(=O)N2CCCCC2)c1 do in these assays?
FN deposit inh: 10.7; XiGFP reactiv: 0.0; CASP6 VEID inh: -4.0; CaV13 ICDI inh: -7.7; DENV2 CPE: 43.2*

How did CC(C)[C@H](C)NC(=O)N(C)C[C@H]1OCc2ccccc2-c2c(n(C)c3ccccc23)C(=O)N([C@H](C)CO)C[C@@H]1C do in these assays?
FN deposit inh: -7.7; XiGFP reactiv: 0.0

Results for CC(C)N=C(Nc1cccnc1)c1ccccc1 ?
FN deposit inh: 17.4; XiGFP reactiv: 0.0; CASP6 VEID inh: 38.9*; CaV13 ICDI inh: -5.4; DENV2 CPE: -3.1

What do the screens show for `COC(=O)C1=C(C)N(Cc2cccc(C(F)(F)F)c2)C(=NCc2ccc(OC)cc2)NC1c1ccccc1C(F)(F)F` (stereo not drawn)?
FN deposit inh: -2.3; XiGFP reactiv: 0.2; CASP6 VEID inh: 1.9; CaV13 ICDI inh: -2.4; DENV2 CPE: -14.3

Results for O=C(Cc1ccccc1)Nc1ccccc1C(=O)Nc1ccc(C(=O)O)cc1 ?
FN deposit inh: -0.2; XiGFP reactiv: 0.0; CASP6 VEID inh: -1.2; CaV13 ICDI inh: -5.8; DENV2 CPE: 2.1

How did Cc1ccc(N2C(=O)N3[C@H](c4ccc(Br)cc4)[C@@H]4C(=O)N(C(C)(C)C)C(=O)[C@@H]4[C@]3(C)C2=O)cc1 do in these assays?
FN deposit inh: 2.6; XiGFP reactiv: 0.4; CASP6 VEID inh: -0.1; CaV13 ICDI inh: 0.2; DENV2 CPE: 6.9

Results for CN1[C@H](C(=O)NCC2CCCCC2)[C@@H](CO)[C@@H]2Cn3c(cccc3=O)[C@@H]21 ?
XiGFP reactiv: 0.7; CASP6 VEID inh: 0.1; DENV2 CPE: 11.8

Results for CC1CCCCC1NC(=O)CN1C(=O)c2cccc(N)c2C1=O (stereo not drawn) ?
XiGFP reactiv: 0.4; CASP6 VEID inh: -0.9; CaV13 ICDI inh: active
